From ChEMBL document CHEMBL2413018, “Nonclassical antifolates, part 4. 5-(2-aminothiazol-4-yl)-4-phenyl-4H-1,2,4-triazole-3-thiols as a new class of DHFR inhibitors: synthesis, biological evaluation and molecular modeling study” (Eur J Med Chem, 2013)
≈ marks a conversion by molar mass, not a printed value.

Key:
[1] = system: Bacillus subtilis; test: Antibacterial activity against Bacillus subtilis at 200 ug/disc after 24 hrs by agar disc-diffusion method; assay type: functional; conditions: for zone of inhibition at 200 µg/disc: read-out: DIZ
In short: (§1)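 Disc diffusion on Müller-Hinton agar. 8 mm filter-paper discs carried test solution in DMSO at 200 µg/disc and were placed on agar pre-inoculated with each bacterium. Incubated at 37 °C; inhibition zone diameter measured after 24 h. DMSO solvent control.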

[2] = system: Staphylococcus aureus; test: Antibacterial activity against Staphylococcus aureus at 200 ug/disc after 24 hrs by agar disc-diffusion method; assay type: functional; conditions: for zone of inhibition at 200 µg/disc: read-out: DIZ; in short: as §1
[3] = system: Bacillus subtilis; test: Antibacterial activity against Bacillus subtilis after 24 hrs by microdilution susceptibility method; assay type: functional
In short: (§2)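 Microdilution in Müller-Hinton broth. Compounds dissolved in DMSO at 64 µg/mL, then twofold dilutions from 64 down to 0.125 µg/ml. Inoculum 10^6 CFU/ml. Plates held 24 h at 37 °C. MIC taken as the lowest concentration giving no visible growth by eye.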

[4] = system: Candida albicans; test: Antifungal activity against Candida albicans at 200 ug/disc after 48 hrs by agar disc-diffusion method; assay type: functional; conditions: read-out: DIZ
In short: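 Disc diffusion for Candida albicans on Müller-Hinton agar. 8 mm discs loaded at 200 µg/disc from DMSO, with clotrimazole 200 µg/disc as reference. Plates held at 25 °C for 48 h, then growth-inhibition zone diameter measured in mm.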

[5] = system: Escherichia coli; test: Antibacterial activity against Escherichia coli at 200 ug/disc after 24 hrs by agar disc-diffusion method; assay type: functional; conditions: for zone of inhibition at 200 µg/disc: read-out: DIZ; in short: as §1
[6] = system: Escherichia coli; test: Antibacterial activity against Escherichia coli after 24 hrs by microdilution susceptibility method
[7] = system: Pseudomonas aeruginosa; test: Antibacterial activity against Pseudomonas aeruginosa at 200 ug/disc after 24 hrs by agar disc-diffusion method; assay type: functional; conditions: for zone of inhibition at 200 µg/disc: read-out: DIZ; in short: as §1
[8] = system: Staphylococcus aureus; test: Antibacterial activity against Staphylococcus aureus after 24 hrs by microdilution susceptibility method; assay type: functional; in short: as §2
[9] = system: HepG2; test: Cytotoxicity against human HepG2 cells after 48 hrs by MTT assay; assay type: functional; conditions: HepG2, 48 h, read-out: LC50 (the source's name)
In short: (§3)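 HCT116, HepG2 and MCF7 cells grown in RPMI 1640 with 1% antibiotic-antimycotic and 1% L-glutamine at 37 °C, 5% CO2, seeded at 10 x 10^3 cells/well for 24 h. Exposed in serum-free medium to 0.78–100 µM for 48 h, then MTT added for 4 h and dissolved overnight in 10% SDS.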

[10] = biological target: T1, Dihydrofolate reductase (Bos taurus, UniProt P00376); test: Inhibition of bovine liver DHFR measured every 1 min for 10 mins
T1 sequence (P00376 whole entry): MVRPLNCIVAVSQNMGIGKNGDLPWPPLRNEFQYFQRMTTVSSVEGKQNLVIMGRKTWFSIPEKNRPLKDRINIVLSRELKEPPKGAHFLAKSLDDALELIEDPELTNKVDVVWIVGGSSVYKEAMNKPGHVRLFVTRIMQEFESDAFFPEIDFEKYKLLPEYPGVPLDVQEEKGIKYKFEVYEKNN

[11] = system: Schistosoma mansoni; test: Antischistosomal activity against Schistosoma mansoni assessed as mortality at 50 ug/ml after 24 hrs by microscopic analysis; assay type: functional
In short: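 Adult worms, 3 male plus 3 female per well, triplicate wells. Compounds in DMSO, 0.5% DMSO as negative control, praziquantel 0.1 µg/ml as positive control. Incubated 37 °C for 24 h, then scored under a dissecting microscope. Worms motionless for at least 1 min, coiled and darkened, counted dead. Activity given as % dead worms per well.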

[12] = system: Pseudomonas aeruginosa; test: Antibacterial activity against Pseudomonas aeruginosa after 24 hrs by microdilution susceptibility method; assay type: functional
[13] = system: HCT-116; test: Cytotoxicity against human HCT116 cells after 48 hrs by MTT assay; assay type: functional; conditions: HCT-116, 48 h, read-out: LC50 (the source's name); in short: as §3
[14] = system: A549; test: Cytotoxicity against human A549 cells after 48 hrs by MTT assay; assay type: functional; conditions: A549, 48 h, read-out: LC50 (the source's name)
In short: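 A549 cells grown in DMEM with 1% antibiotic-antimycotic and 1% L-glutamine at 37 °C, 5% CO2, seeded at 10 x 10^3 cells/well for 24 h. Exposed in serum-free medium to 0.78–100 µM for 48 h, then MTT added for 4 h and dissolved overnight in 10% SDS.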

[15] = system: MCF7; test: Cytotoxicity against human MCF7 cells after 48 hrs by MTT assay; assay type: functional; conditions: MCF7, 48 h, read-out: LC50 (the source's name); in short: as §3

Row | Compound | zone of inhibition at 200 µg/disc [1] [mm] | zone of inhibition at 200 µg/disc [2] [mm] | MIC [3] [µg/mL] | zone of inhibition at 200 µg/disc [4] [mm] | zone of inhibition at 200 µg/disc [5] [mm] | zone of inhibition at 200 µg/disc [7] [mm] | IC50 [10] [µM] | mortality at 50 µg/mL [11] [%] | other results
1 | COc1ccccc1-n1c(S)nnc1-c1csc(N(C(C)=O)C(C)=O)n1 | 20 | 8 | 4 (≈ 10.3 µM) | 8 | 16 | 8 | – | – | MIC [6]: 0.8 µg/mL (≈ 2.05 µM)
2 | CN(Cc1cnc2nc(N)nc(N)c2n1)c1ccc(C(=O)N[C@@H](CCC(=O)O)C(=O)O)cc1 [METHOTREXATE] | 8 | 8 | – | 8 | 8 | 8 | – | – | –
3 | CC(=O)N(C(C)=O)c1nc(-c2nnc(S)n2-c2ccc(Cl)cc2)cs1 | 21 | 16 | 4 (≈ 10.2 µM) | 8 | 8 | 8 | 10 | – | MIC [8]: 4 µg/mL (≈ 10.2 µM); CC50 [9]: 29.1 µM
4 | COc1ccccc1-n1c(S)nnc1-c1csc(N)n1 | 16 | 12 | 4 (≈ 13.1 µM) | 8 | 15 | 8 | 24 | – | MIC [6]: 8 µg/mL (≈ 26.2 µM)
5 | CC(=O)N(C(C)=O)c1nc(-c2nnc(S)n2-c2ccc(Oc3ccccc3)cc2)cs1 | 20 | 18 | 2 (≈ 4.43 µM) | 8 | 8 | 8 | 15 | 100 | MIC [8]: 4 µg/mL (≈ 8.86 µM)
6 | O=C(O)c1cn(C2CC2)c2cc(N3CCNCC3)c(F)cc2c1=O [CIPROFLOXACIN] | 35 | 32 | 0.5 (≈ 1.51 µM) | – | 38 | 36 | – | – | MIC [8]: 0.5 µg/mL (≈ 1.51 µM); MIC [12]: 1 µg/mL (≈ 3.02 µM)
7 | O=C(C1CCCCC1)N1CC(=O)N2CCc3ccccc3C2C1 (centres undefined) [PRAZIQUANTEL] | – | – | – | – | – | – | – | 100 | –
8 | COc1cccc2c1C(=O)c1c(O)c3c(c(O)c1C2=O)C[C@@](O)(C(=O)CO)C[C@@H]3O[C@H]1C[C@H](N)[C@H](O)[C@H](C)O1 [DOXORUBICIN] | – | – | – | – | – | – | – | – | CC50 [13]: 37.7 µM; CC50 [14]: 28.3 µM; CC50 [9]: 21.4 µM; CC50 [15]: 26.1 µM
9 | Clc1ccccc1C(c1ccccc1)(c1ccccc1)n1ccnc1 [CLOTRIMAZOLE] | – | – | – | 21 | – | – | – | – | –
10 | CC(=O)N(C(C)=O)c1nc(-c2nnc(S)n2-c2ccc(C)cc2)cs1 | 8 | 8 | – | 8 | 8 | 8 | – | – | CC50 [14]: 25 µM; CC50 [9]: 18.9 µM; CC50 [15]: 23.8 µM
11 | Nc1nc(-c2nnc(S)n2-c2ccc(Oc3ccccc3)cc2)cs1 | 32 | 28 | 0.5 (≈ 1.36 µM) | 14 | 20 | 16 | – | 55.6 | MIC [8]: 0.5 µg/mL (≈ 1.36 µM); MIC [12]: 1 µg/mL (≈ 2.72 µM); MIC [6]: 0.5 µg/mL (≈ 1.36 µM)
12 | GENTAMICIN | – | – | 2 | – | – | – | – | – | inhibition zone (IZ) [1]: 25 mm; inhibition zone (IZ) [2]: 26.5 mm; MIC [8]: 2 µg/mL; MIC [12]: 1 µg/mL; inhibition zone (IZ) [5]: 20.8 mm; inhibition zone (IZ) [7]: 19 mm
13 | Nc1nc(-c2nnc(S)n2-c2ccccc2)cs1 | 8 | 8 | – | 8 | 8 | 8 | – | 16.6 | –
14 | Nc1nc(-c2nnc(S)n2-c2ccc(Cl)cc2)cs1 | 12 | 8 | – | 12 | 8 | 8 | 18 | 5 | –
15 | COc1ccc(-n2c(S)nnc2-c2csc(N)n2)cc1 | 12 | 8 | – | 8 | 8 | 8 | 21 | – | –
16 | CC(=O)N(C(C)=O)c1nc(-c2nnc(S)n2-c2ccccc2)cs1 | 8 | 8 | – | 8 | 8 | 8 | 35 | – | CC50 [14]: 33.2 µM
17 | Cc1ccc(-n2c(S)nnc2-c2csc(N)n2)cc1 | 8 | 8 | – | 8 | 8 | 8 | 24 | 10.5 | –
18 | COc1ccc(-n2c(S)nnc2-c2csc(N(C(C)=O)C(C)=O)n2)cc1 | 14 | 12 | – | 8 | 8 | 8 | 5 | 6 | CC50 [14]: 35.4 µM
19 | COc1ccc(-n2c(S)nnc2-c2csc(N(C(C)=O)C(C)=O)n2)c(OC)c1 | 8 | 8 | – | 8 | 8 | 8 | 8 | 0 | –
